Assay results as given in PMC8114186 (ChemMedChem, 2020).
Where two headings read alike, the source gives them in different places. Marks after values point to notes of the source that are not given here.

Legend:
NDM-1 = NDM-1 (Klebsiella pneumoniae, UniProt C7C422); test: In vitro inhibition of NDM-1-catalyzed turnover of nitrocefin; assay type: biochemical
In short: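 Purified NDM-1 enzyme, identity and purity confirmed by ESI-MS. Test compound serially diluted in 50 mM HEPES, pH 7.2, and preincubated with 1 nM NDM-1 for 10 min at rt. Nitrocefin (20 µM) then added; absorbance at 492 nm followed over 30 min at rt. Slopes normalized to each compound's maximum slope, plotted against log concentration; IC50 and confidence intervals from curve fit.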

[1] = tested on: E. coli UTI89 expressing NDM-1; assay type: cell-based
[2] = tested on: E. coli MG1655 expressing NDM-1; assay type: cell-based
[3] = E. coli MG1655, 100 μM compound

Sequence of NDM-1 (C7C422 29-270, looked up, species assumed): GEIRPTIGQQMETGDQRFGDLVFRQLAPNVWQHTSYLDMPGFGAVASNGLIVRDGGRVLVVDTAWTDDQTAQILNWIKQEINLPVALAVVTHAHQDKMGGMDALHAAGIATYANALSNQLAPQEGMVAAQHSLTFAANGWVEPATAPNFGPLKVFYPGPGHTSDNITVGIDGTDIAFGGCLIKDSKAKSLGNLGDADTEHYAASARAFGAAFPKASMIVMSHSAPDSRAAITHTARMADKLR

O=C(O)c1cccc2oc(-c3ccc4ccccc4c3O)nc12 [Compound 5, 2-(1-hydroxynaphthalen-2-yl)benzoxazole-4-carboxylic acid]
IC50 (NDM-1): 0.74 µM
Decrease of the MIC of meropenem ([1]; E. coli UTI89, 100 μM compound): at least 16 fold
Decrease of the MIC of meropenem [2, 3]: at least 16 fold

O=C(O)c1cccc2oc(-c3cc4ccccc4cc3O)nc12 [Compound 6, 2-(3-hydroxynaphthalen-2-yl)benzoxazole-4-carboxylic acid]
IC50 (NDM-1): 9.8 µM

O=C(O)c1cccc2oc(-c3c(O)ccc4ccccc34)nc12 [Compound 7, 2-(2-hydroxynaphthalen-1-yl)benzoxazole-4-carboxylic acid]
IC50 (NDM-1): 8.5 µM
Restoration of meropenem susceptibility ([1]; E. coli UTI89, 100 μM compound): failed to restore meropenem susceptibility
Meropenem MIC ([1]; E. coli UTI89, meropenem + 100 μM compound): 64 µg/mL
Restoration of meropenem susceptibility [2, 3]: failed to restore meropenem susceptibility
Meropenem MIC ([2]; E. coli MG1655, meropenem + 100 μM compound): 64 µg/mL

O=C(O)c1cccc2oc(-c3ccc4ccc(OCc5ccccc5)cc4c3O)nc12 [Compound 8, 2-(7-benzyloxy-1-hydroxynaphthalen-2-yl)benzoxazole-4-carboxylic acid]
IC50 (NDM-1): 2.3 µM
Decrease of the MIC of meropenem ([1]; E. coli UTI89, 100 μM compound): at least 16 fold
Decrease of the MIC of meropenem [2, 3]: at least 16 fold

O=C(O)c1cccc2oc(-c3ccc4cc(OCc5ccccc5)ccc4c3O)nc12 [Compound 9, 2-(6-benzyloxy-1-hydroxynaphthalen-2-yl)benzoxazole-4-carboxylic acid]
Reduction of the MIC of meropenem ([1]; E. coli UTI89, 25 μM compound): at least 4 fold
Decrease of the MIC of meropenem ([1]; E. coli UTI89, 100 μM compound): at least 16 fold
Antibacterial activity of compound on its own ([1]; E. coli UTI89, 200 μM, no meropenem): did not show any antibacterial activity
Meropenem MIC ([1]; E. coli UTI89, meropenem + 25 μM compound): 4–8^[a] μg/mL
Meropenem MIC ([1]; E. coli UTI89, meropenem + 50 μM compound): ≤0.5 µg/mL
Meropenem MIC ([1]; E. coli UTI89, meropenem + 200 μM compound): ≤0.5 µg/mL
Reduction of the MIC of meropenem ([2]; E. coli MG1655, 25 μM compound): at least 4 fold
Decrease of the MIC of meropenem [2, 3]: at least 16 fold
Antibacterial activity of compound on its own ([2]; E. coli MG1655, 200 μM, no meropenem): did not show any antibacterial activity
Meropenem MIC ([2]; E. coli MG1655, meropenem + 25 μM compound): 16 µg/mL
Meropenem MIC ([2]; E. coli MG1655, meropenem + 50 μM compound): 1–4^[a] μg/mL
Meropenem MIC ([2]; E. coli MG1655, meropenem + 200 μM compound): ≤0.5 µg/mL

O=C(O)c1cccc2oc(-c3ccc4c(OCc5ccccc5)cccc4c3O)nc12 [Compound 10, 2-(5-benzyloxy-1-hydroxynaphthalen-2-yl)benzoxazole-4-carboxylic acid]
IC50 (NDM-1): > 40 µM
Inhibitory activity against NDM-1 (in words) (NDM-1): lack of inhibitory activity

C[C@@H](O)[C@H]1C(=O)N2C(C(=O)O)=C(S[C@@H]3CN[C@H](C(=O)N(C)C)C3)[C@H](C)[C@H]12 [Meropenem, reference compound]
Meropenem MIC ([1]; E. coli UTI89, meropenem alone): >64 µg/mL
MIC ([1]; Escherichia coli, read-out: Meropenem MIC, E. coli UTI89, meropenem alone): ≥ 64 µg/mL
Meropenem MIC ([2]; E. coli MG1655, meropenem alone): 64 µg/mL
